According to ChEMBL document CHEMBL1140866, “New pyrazoline bearing 4(3H)-quinazolinone inhibitors of monoamine oxidase: synthesis, biological evaluation, and structural determinants of MAO-A and MAO-B selectivity” (Bioorg Med Chem, 2009):

Legend:
Mus musculus [1] = assay: Anxiolytic activity in albino mouse assessed as total number of entries into arms at 5 mg/kg, ip by plus-maze test; format: functional; conditions: route intraperitoneal
Mus musculus [2] = assay: Anxiolytic activity in albino mouse assessed as time spent on closed arm at 5 mg/kg, ip by plus-maze test; format: functional; conditions: route intraperitoneal
[3] = biological target: T1, Amine oxidase [flavin-containing] B (Rattus norvegicus, UniProt P19643); assay: Inhibition of MAO-B in rat liver homogenate after 60 mins by Lineweaver-Burke plot; format: tissue-based; conditions: for Activity: rat, 1 h, TDE = time-dependent effect
T1 sequence (P19643 whole entry): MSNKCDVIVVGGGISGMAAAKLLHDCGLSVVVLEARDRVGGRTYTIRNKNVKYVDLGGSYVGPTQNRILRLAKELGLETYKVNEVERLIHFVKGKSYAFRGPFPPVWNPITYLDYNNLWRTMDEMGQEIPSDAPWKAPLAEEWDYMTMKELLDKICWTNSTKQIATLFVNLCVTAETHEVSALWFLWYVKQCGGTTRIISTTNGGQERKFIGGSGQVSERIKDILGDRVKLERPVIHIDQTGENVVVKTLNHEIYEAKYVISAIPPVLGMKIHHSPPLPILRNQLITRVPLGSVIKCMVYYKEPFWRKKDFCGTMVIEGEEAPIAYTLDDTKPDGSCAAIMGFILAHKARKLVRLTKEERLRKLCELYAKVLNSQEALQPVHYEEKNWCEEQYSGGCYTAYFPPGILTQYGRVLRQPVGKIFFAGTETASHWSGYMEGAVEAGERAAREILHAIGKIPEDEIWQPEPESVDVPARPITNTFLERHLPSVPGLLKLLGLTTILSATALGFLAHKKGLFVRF

Mus musculus [4] = assay: Antidepressant activity in albino mouse assessed as immobility time at 5 mg/kg, ip by forced swim test; format: functional; conditions: route intraperitoneal
Mus musculus [5] = assay: Anxiolytic activity in albino mouse assessed as time spent on closed arm at 100 mg/kg, ip by plus-maze test; format: functional; design: unit not given here; conditions: route intraperitoneal
Summary of the method: (§1)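 Mice given compounds i.p. at 100 mg/kg in DMSO/water (1:4), about 0.1 mL, 1 h before testing; controls got 0.1 mL vehicle; n = 7–8. Housed eight per cage, 20 ± 2 °C, 12 h light/dark. Each animal did the plus-maze first, then forced swim.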

[6] = biological target: T2, Amine oxidase [flavin-containing] A (Rattus norvegicus, UniProt P21396); assay: Inhibition of MAO-A in rat liver homogenate after 60 mins by residual activity plot; format: tissue-based
T2 sequence (P21396 whole entry): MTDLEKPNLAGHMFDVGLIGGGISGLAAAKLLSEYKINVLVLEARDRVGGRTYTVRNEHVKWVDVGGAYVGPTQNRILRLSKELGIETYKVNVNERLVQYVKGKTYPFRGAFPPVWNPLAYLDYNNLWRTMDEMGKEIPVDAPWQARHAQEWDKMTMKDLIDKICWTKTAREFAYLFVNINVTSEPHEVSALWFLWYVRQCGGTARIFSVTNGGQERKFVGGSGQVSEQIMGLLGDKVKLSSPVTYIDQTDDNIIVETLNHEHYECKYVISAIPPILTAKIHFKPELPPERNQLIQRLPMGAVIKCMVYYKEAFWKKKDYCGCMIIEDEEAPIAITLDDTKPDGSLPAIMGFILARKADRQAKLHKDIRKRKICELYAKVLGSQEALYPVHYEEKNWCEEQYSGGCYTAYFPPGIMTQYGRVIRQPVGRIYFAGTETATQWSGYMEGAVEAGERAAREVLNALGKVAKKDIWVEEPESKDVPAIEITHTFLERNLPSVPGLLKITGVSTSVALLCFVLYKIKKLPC

Mus musculus [7] = assay: Anxiolytic activity in albino mouse assessed as total number of entries into arms at 100 mg/kg, ip by plus-maze test; format: functional; conditions: route intraperitoneal; summary of the method: as §1
[8] = biological target: T2, Amine oxidase [flavin-containing] A; assay: Inhibition of MAO-A in rat liver homogenate after 60 mins by Lineweaver-Burke plot; format: tissue-based; conditions: for Activity: rat, 1 h, TDE = time-dependent effect
Mus musculus [9] = assay: Antidepressant activity in albino mouse assessed as immobility time at 100 mg/kg, ip by forced swim test; format: functional; conditions: route intraperitoneal; summary of the method: as §1
[10] = biological target: T1, Amine oxidase [flavin-containing] B; assay: Inhibition of MAO-B in rat liver homogenate after 60 mins by residual activity plot; format: tissue-based

Ki [3]	IC50 [6]	Ki [8]	Activity [8]	Activity [3]	IC50 [10]	SMILES	arm entries (Mus musculus [1])	Activity (Mus musculus [2])	Activity (Mus musculus [4])	Activity (Mus musculus [5])	arm entries (Mus musculus [7])	Activity (Mus musculus [9])
10.2 µM						O=C(NCCN1CCOCC1)c1ccc(Cl)cc1 [MOCLOBEMIDE]	6.15 entries	250.72%	54.3%			
10.6 µM	9.05 µM	1.15 µM	tde	tde	399 µM	COc1ccc(/C=C/C(=N/Nc2nc3ccccc3c(=O)n2C)c2ccccc2)cc1				225.38	4.5 entries	86.75%
7.9 µM	4.51 µM	2.56 µM	tde	tde	484 µM	Cc1ccc(C2CC(c3ccccc3)=NN2c2nc3ccccc3c(=O)n2C)cc1 (centres undefined)				178.25	3.87 entries	43.25%
7.8 µM	3.56 µM	1.05 µM	tde	tde	378 µM	Cn1c(N/N=C(/C=C/c2ccc(Cl)cc2)c2ccccc2)nc2ccccc2c1=O				284.2	2.51 entries	125.86%
125 µM	31.6 µM	80.1 µM	tde	tde	400 µM	Cn1c(N/N=C(/C=C/c2ccco2)c2ccc(Cl)cc2)nc2ccccc2c1=O				219.5	6.75 entries	67.88%
1.48 µM	418 µM	6.8 µM	tde	tde	2.03 µM	COc1ccc(C2=NN(c3nc4ccccc4c(=O)n3C)C(c3ccco3)C2)cc1 (centres undefined)				226	5.57 entries	69%
5.8 µM	1.02 µM	0.9 µM	tde	tde	400 µM	Cn1c(N2N=C(c3ccccc3)CC2c2cccc(Cl)c2)nc2ccccc2c1=O (centres undefined)				218.25	3.75 entries	26.25%
179 µM	90.8 µM	181 µM	tde	tde	320 µM	Cc1ccc(C(/C=C/c2ccco2)=N\Nc2nc3ccccc3c(=O)n2C)cc1				238.67	5.14 entries	82.43%
69.6 µM	30.5 µM	40.3 µM	tde	tde	487 µM	Cn1c(N/N=C(/C=C/c2ccc(Br)cc2)c2ccccc2)nc2ccccc2c1=O				218.71	3.87 entries	65.57%
25.6 µM	420 µM	65.3 µM	tde	tde	27.6 µM	Cn1c(N2N=C(c3ccc(Cl)cc3)CC2c2cccs2)nc2ccccc2c1=O (centres undefined)				244.5	2.29 entries	61.83%
9.9 µM	4.51 µM	1.03 µM	tde	tde	400 µM	COc1ccc(C2CC(c3ccccc3)=NN2c2nc3ccccc3c(=O)n2C)cc1 (centres undefined)				162.43	5.37 entries	58%
90.5 µM	34.2 µM	70.3 µM	tde	tde	419 µM	COc1ccc(C(/C=C/c2ccco2)=N\Nc2nc3ccccc3c(=O)n2C)cc1				237.25	4.63 entries	80.38%
88.6 µM	410 µM	140 µM	tde	tde	77.1 µM	Cc1ccc(C2=NN(c3nc4ccccc4c(=O)n3C)C(c3ccco3)C2)cc1 (centres undefined)				208.57	9 entries	64%
9.25 µM	450 µM	28.7 µM	tde	tde	7.22 µM	Cn1c(N2N=C(c3ccc(Cl)cc3)CC2c2ccco2)nc2ccccc2c1=O (centres undefined)				204	4.86 entries	74%
184 µM	27.2 µM	185 µM	tde	tde	299 µM	COc1ccc(C(/C=C/c2cccs2)=N\Nc2nc3ccccc3c(=O)n2C)cc1				206.29	8 entries	49.29%
70.5 µM	35.1 µM	34.2 µM	tde	tde	415 µM	Cn1c(N/N=C(/C=C/c2ccccc2)c2ccccc2)nc2ccccc2c1=O				191	5.37 entries	55.43%
